In assay [1] the target is T1, Alpha-1A adrenergic receptor (Homo sapiens) (UniProt P35348).
T1 sequence (whole entry): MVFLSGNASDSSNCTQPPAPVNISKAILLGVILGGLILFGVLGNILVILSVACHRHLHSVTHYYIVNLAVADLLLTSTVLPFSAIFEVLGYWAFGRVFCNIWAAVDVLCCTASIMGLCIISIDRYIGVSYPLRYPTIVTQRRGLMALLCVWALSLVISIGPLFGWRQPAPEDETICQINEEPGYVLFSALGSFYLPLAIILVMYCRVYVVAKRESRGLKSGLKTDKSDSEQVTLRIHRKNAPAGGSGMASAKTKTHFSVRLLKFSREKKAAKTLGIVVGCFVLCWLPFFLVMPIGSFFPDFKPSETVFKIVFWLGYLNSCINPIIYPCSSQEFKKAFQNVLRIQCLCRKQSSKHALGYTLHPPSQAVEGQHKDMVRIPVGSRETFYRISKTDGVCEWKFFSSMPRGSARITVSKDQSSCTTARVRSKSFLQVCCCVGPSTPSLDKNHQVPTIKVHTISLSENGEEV
The assay can be described thus: (§1) Agonist potency at Alpha-1 adrenergic receptor assayed in rat-1 fibroblasts expressing human Alpha-1 adrenergic receptor. Type of assay: functional. The procedure, abridged: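 Rat-1 fibroblasts expressing human α1a/α1b/α1d, grown in DMEM with 10% heat-inactivated FBS and 0.6 mg/mL G418, plated 6000 cells/well and cultured 48 h at 37 °C. Loaded 2 h at 37 °C with Calcium Green (4 μM), 0.2% pluronic acid and 2.5 mM probenecid in HEPES buffer pH 7.4. FLIPR read at room temperature: 10 s baseline, then 50 s after compound. 11-point curves as % of 40 μM phenylephrine response, top concentration typically 5 μM.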

Assay [2] has as its target T2, Alpha-1A adrenergic receptor (Homo sapiens, UniProt P35348).
T2 sequence (P35348 whole entry): T1 sequence (whole entry)
The assay is described as §1. Type of assay: functional. The method in brief: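 Human α1a, α1b or α1d receptors expressed in Rat-1 fibroblasts (DMEM, 10% heat-inactivated FBS, 0.6 mg/mL G418). Cells were plated at 6000/well and grown 48 h at 37 °C. They were loaded 2 h at 37 °C with Calcium Green (4 μM), pluronic acid 0.2% and probenecid 2.5 mM in HEPES buffer pH 7.4, then read by FLIPR at room temperature: 10 s baseline, 50 s after compound. 11-point curves were expressed as % of the 40 μM phenylephrine response; top concentration typically 5 μM.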

Molecules are shown by their SMILES.

In assay [1], `CCCS(=O)(=O)c1ccccc1NCC1=NCCN1` had a pEC5 of 7.16.

Take `CS(=O)(=O)c1cc(F)ccc1NCC1=NCCN1`: the EC50 in assay [2] was 437 nM.

The values are drawn from ChEMBL document CHEMBL1135421, “2-(Anilinomethyl)imidazolines as alpha1 adrenergic receptor agonists: the discovery of alpha1a subtype selective 2'-alkylsulfonyl-substituted analogues” (J Med Chem, 2002).
